Reference: ChEMBL document CHEMBL1208671, “Small structural changes of pentacyclic lupane type triterpenoid derivatives lead to significant differences in their anticancer properties” (Eur J Med Chem, 2010)
Active and inactive are the calls of the source. The rule behind the calls is not given here.

Legend:
A2780 = assay: Cytotoxicity against human A2780 cells after 96 hrs by SRB colorimetric assay; type: functional, cell-based; details: A2780, 96 h
Method in brief: (§1)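 Cells kept as monolayers in RPMI 1640 with 10 % heat-inactivated FBS and 1 % penicillin/streptomycin, 37°C, 5 % CO2, seeded at optimal density. Exponentially growing cells exposed to compound for 96 h, fixed with 10 % TCA, stained with sulforhodamine B for 30 min, washed with 1 % acetic acid, bound dye dissolved in 10 mM Tris base, OD read at 570 nm. IC50 estimated from semi-log dose-response curves versus untreated controls.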

A-431 = assay: Cytotoxicity against human A431 cells after 96 hrs by SRB colorimetric assay; type: functional, cell-based; details: A-431, 96 h; method in brief: as §1
[1] = Cytotoxicity against human 518A2 cells after 96 hrs by SRB colorimetric assay; type: functional, cell-based; details: 518A2, 96 h; method in brief: as §1
HT-29 [2] = assay: Cytotoxicity against human HT-29 cells after 96 hrs by SRB colorimetric assay; type: functional, cell-based; details: HT-29, 96 h; method in brief: as §1
SW-1736 = assay: Cytotoxicity against human SW1736 cells after 96 hrs by SRB colorimetric assay; type: functional, cell-based; details: SW-1736, 96 h; method in brief: as §1
[3] = Cytotoxicity against human A253 cells after 96 hrs by SRB colorimetric assay; type: functional, cell-based; details: A253, 96 h; method in brief: as §1
MCF7 = assay: Cytotoxicity against human MCF7 cells after 96 hrs by SRB colorimetric assay; type: functional, cell-based; details: MCF7, 96 h; method in brief: as §1
A549 = assay: Cytotoxicity against human A549 cells after 96 hrs by SRB colorimetric assay; type: functional, cell-based; details: A549, 96 h; method in brief: as §1
HT-29 [4] = assay: Induction of apoptosis in human HT-29 cells assessed as upregulation of caspase 9 activity at IC90 concentration after 24 hrs; type: functional, cell-based
Method in brief: (§2)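 HT-29 monolayers were kept in RPMI 1640 with 10 % heat-inactivated FBS and 1 % penicillin/streptomycin at 37°C in 5 % CO2. Cells were exposed to the test agent, and caspase-2, -3, -8 and -9 activities were measured after 2, 6 and 24 h.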

HT-29 [5] = assay: Induction of apoptosis in human HT-29 cells assessed as DNA fragmentation at IC90 concentration after 24 hrs using ethidium bromide staining by DNA gel electrophoresis; type: functional, cell-based
Method in brief: (§3)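 RPMI 1640 cultures (10 % heat-inactivated FBS, 37°C, 5 % CO2) were exposed to the IC90 concentration for 24 h. For trypan blue exclusion, cells excluding the dye were scored as viable or early apoptotic and blue cells as necrotic. DNA was run on agarose gels, where internucleosomal laddering (180 bp multiples) indicates apoptosis and a smear indicates necrosis.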

HT-29 [6] = assay: Induction of apoptosis in human HT-29 cells assessed as upregulation of caspase 2 activity at IC90 concentration after 2 hrs; type: functional, cell-based; method in brief: as §2
HT-29 [7] = assay: Cell cycle arrest in human HT-29 cells assessed as accumulation at S phase at IC90 concentration after 24 hrs using propidium iodide staining by flow cytometry; type: functional
Method in brief: (§4)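 Exponentially growing cells were exposed to the IC90 concentration for 24 and 48 h. Cell-cycle phase distribution, including the sub-G1 apoptotic peak, was compared with untreated controls at each time.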

HT-29 [8] = assay: Cell cycle arrest in human HT-29 cells assessed as accumulation at G1 phase at IC90 concentration after 48 hrs using propidium iodide staining by flow cytometry; type: functional; method in brief: as §4
HT-29 [9] = assay: Induction of apoptosis in human HT-29 cells assessed as upregulation of caspase 3 activity at IC90 concentration after 24 hrs; type: functional, cell-based; method in brief: as §2
HT-29 [10] = assay: Cell cycle arrest in human HT-29 cells assessed as accumulation at G2/M phase at IC90 concentration after 24 hrs using propidium iodide staining by flow cytometry; type: functional; method in brief: as §4
HT-29 [11] = assay: Induction of apoptosis in human HT-29 cells assessed as upregulation of caspase 2 activity at IC90 concentration after 6 hrs; type: functional, cell-based; method in brief: as §2
HT-29 [12] = assay: Cell cycle arrest in human HT-29 cells assessed as accumulation at S phase at IC90 concentration after 48 hrs using propidium iodide staining by flow cytometry; type: functional; method in brief: as §4
HT-29 [13] = assay: Cell cycle arrest in human HT-29 cells assessed as accumulation at G1 phase at IC90 concentration after 24 hrs using propidium iodide staining by flow cytometry; type: functional; method in brief: as §4
HT-29 [14] = assay: Cell cycle arrest in human HT-29 cells assessed as accumulation at G2/M phase at IC90 concentration after 48 hrs using propidium iodide staining by flow cytometry; type: functional; method in brief: as §4
HT-29 [15] = assay: Induction of apoptosis in human HT-29 cells assessed as upregulation of caspase 2 activity at IC90 concentration after 24 hrs; type: functional, cell-based; method in brief: as §2
HT-29 [16] = assay: Cell cycle arrest in human HT-29 cells assessed as accumulation at subG1 phase at IC90 concentration after 48 hrs using propidium iodide staining by flow cytometry; type: functional; method in brief: as §4
HT-29 [17] = assay: Induction of apoptosis in human HT-29 cells at IC90 concentration after 48 hrs using annexin V and propidium iodide staining by FACS analysis relative to control; type: functional
HT-29 [18] = assay: Induction of apoptosis in human HT-29 cells assessed as upregulation of caspase 8 activity at IC90 concentration after 24 hrs; type: functional, cell-based; method in brief: as §2
HT-29 [19] = assay: Induction of apoptosis in human HT-29 cells assessed as programmed cell death at IC90 concentration after 24 hrs by trypan blue exclusion test; type: functional, cell-based; method in brief: as §3
HT-29 [20] = assay: Cell cycle arrest in human HT-29 cells assessed as accumulation at subG1 phase at IC90 concentration after 24 hrs using propidium iodide staining by flow cytometry; type: functional; method in brief: as §4
HT-29 [21] = assay: Induction of apoptosis in human HT-29 cells assessed as upregulation of caspase 8 activity at IC90 concentration after 2 hrs; type: functional, cell-based; method in brief: as §2
HT-29 [22] = assay: Induction of apoptosis in human HT-29 cells assessed as upregulation of caspase 3 activity at IC90 concentration after 2 hrs; type: functional, cell-based; method in brief: as §2
HT-29 [23] = assay: Induction of apoptosis in human HT-29 cells assessed as upregulation of caspase 9 activity at IC90 concentration after 2 hrs; type: functional, cell-based; method in brief: as §2
HT-29 [24] = assay: Induction of apoptosis in human HT-29 cells assessed as upregulation of caspase 8 activity at IC90 concentration after 6 hrs; type: functional, cell-based; method in brief: as §2
HT-29 [25] = assay: Induction of apoptosis in human HT-29 cells assessed as upregulation of caspase 3 activity at IC90 concentration after 6 hrs; type: functional, cell-based; method in brief: as §2
HT-29 [26] = assay: Induction of apoptosis in human HT-29 cells assessed as upregulation of caspase 9 activity at IC90 concentration after 6 hrs; type: functional, cell-based; method in brief: as §2

SMILES | IC50 (A2780) [µM] | IC50 (A-431) [µM] | IC50 [1] [µM] | IC50 (HT-29 [2]) [µM] | IC50 (SW-1736) [µM] | IC50 [3] [µM] | IC50 (MCF7) [µM] | IC50 (A549) [µM] | Activity (HT-29 [5]) | Activity (HT-29 [17]) | also measured
C=C(C)[C@@H]1CC[C@]2(C(=O)O)CC[C@]3(C)[C@H](CC[C@@H]4[C@@]5(C)CCC(=O)C(C)(C)[C@@H]5CC[C@]43C)[C@@H]12 [BETUNOLIC ACID] | 2.98 | 3.26 | 10.4 | 10 | 3.05 | 10.1 | 10.4 | 10.1 | – | – | –
C=C(C)[C@@H]1CC[C@]2(C(=O)OCC(N)(CO)CO)CC[C@]3(C)[C@H](CC[C@@H]4[C@@]5(C)CC[C@H](OC(C)=O)C(C)(C)[C@@H]5CC[C@]43C)[C@@H]12 | 3.62 | 2.54 | 2.87 | 2.45 | 3.73 | 2.02 | 2.76 | 3.44 | Active | 20% | Activity (HT-29 [4]): inactive; Activity (HT-29 [6]): inactive; Activity (HT-29 [7]): 19.83%; Activity (HT-29 [8]): 18.07%; Activity (HT-29 [9]): inactive; Activity (HT-29 [10]): 16.39%; Activity (HT-29 [11]): Active; Activity (HT-29 [12]): 13.85%; Activity (HT-29 [13]): 38.41%; Activity (HT-29 [14]): 7.6%; Activity (HT-29 [15]): inactive; Activity (HT-29 [16]): 60.66%; Activity (HT-29 [18]): inactive; Activity (HT-29 [19]): Active; Activity (HT-29 [20]): 25.11%; Activity (HT-29 [21]): inactive; Activity (HT-29 [22]): inactive; Activity (HT-29 [23]): inactive
C=C(C)[C@@H]1CC[C@]2(C(=O)OCC(N)(CO)CO)CC[C@]3(C)[C@H](CC[C@@H]4[C@@]5(C)CCC(=O)C(C)(C)[C@@H]5CC[C@]43C)[C@@H]12 | 10 | 10.1 | 10.8 | 9.44 | 10.1 | 10.5 | 10.6 | 10.8 | Active | 20% | Activity (HT-29 [4]): inactive; Activity (HT-29 [6]): Active; Activity (HT-29 [8]): inactive; Activity (HT-29 [24]): inactive; Activity (HT-29 [11]): inactive; Activity (HT-29 [12]): inactive; Activity (HT-29 [14]): inactive; Activity (HT-29 [15]): inactive; Activity (HT-29 [16]): inactive; Activity (HT-29 [25]): inactive; Activity (HT-29 [18]): inactive; Activity (HT-29 [19]): Active; Activity (HT-29 [26]): inactive
C=C(C)[C@@H]1CC[C@]2(C(=O)O)CC[C@]3(C)[C@H](CC[C@@H]4[C@@]5(C)CC[C@H](O)C(C)(C)[C@@H]5CC[C@]43C)[C@@H]12 | – | – | – | – | – | – | – | – | Active | Active | –
C=C(C)[C@@H]1CC[C@]2(C(=O)OCC(CO)CO)CC[C@]3(C)[C@H](CC[C@@H]4[C@@]5(C)CC[C@H](O)C(C)(C)[C@@H]5CC[C@]43C)[C@@H]12 | > 100 | > 100 | > 100 | > 100 | > 100 | > 100 | > 100 | > 100 | – | – | –
C=C(C)[C@@H]1CC[C@]2(C(=O)NC(CO)(CO)CO)CC[C@]3(C)[C@H](CC[C@@H]4[C@@]5(C)CC[C@H](O)C(C)(C)[C@@H]5CC[C@]43C)[C@@H]12 | > 100 | > 100 | > 100 | > 100 | > 100 | > 100 | > 100 | > 100 | – | – | –
C=C(C)[C@@H]1CC[C@]2(C(=O)OCC(N)(CO)CO)CC[C@]3(C)[C@H](CC[C@@H]4[C@@]5(C)CC[C@H](O)C(C)(C)[C@@H]5CC[C@]43C)[C@@H]12 | 3.46 | 3.61 | > 100 | 8.9 | > 100 | > 100 | > 100 | > 100 | – | – | –
C=C(C)[C@@H]1CC[C@]2(C(=O)O)CC[C@]3(C)[C@H](CC[C@@H]4[C@@]5(C)CC[C@H](OC(C)=O)C(C)(C)[C@@H]5CC[C@]43C)[C@@H]12 | 19 | 10.7 | 4.65 | 16.1 | 7.3 | 11.8 | 11.1 | 6.73 | – | – | –
C=C(C)[C@@H]1CC[C@]2(C(=O)NC(CO)(CO)CO)CC[C@]3(C)[C@H](CC[C@@H]4[C@@]5(C)CC[C@H](OC(C)=O)C(C)(C)[C@@H]5CC[C@]43C)[C@@H]12 | 10.1 | 10.3 | 29.6 | 10 | 10.2 | 29.5 | 29.4 | 30.5 | – | – | –
